The source made the active and inactive calls. The calls are words filed in the database; no cut-off is given here.
Tests used:
HCT-15 [1] = assay: Cytotoxicity against human HCT-15 cells assessed as reduction in cell viability; assay type: functional, cell-based
HCT-15 [2] = assay: Cytotoxicity against human HCT-15 cells assessed as reduction in cell viability incubated for 4 hrs by MTT assay; assay type: functional, cell-based; conditions: HCT-15, 4 h
[3] = Cytotoxicity against human BEAS-2B cells assessed as reduction in cell viability measured after 48 hrs by MTT assay; assay type: toxicity, cell-based
Method in brief: (§1)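 Cells kept in medium with 10% FBS and 1% antibiotic–antimycotic at 37 °C, 5% CO2. Seeded at 3000–4000 cells/well, grown overnight, then given fresh medium with a range of concentrations (diluted from 10 mM DMSO stocks) for 48 h. MTT (0.5 mg/mL) added for 3–4 h at 37 °C. Formazan dissolved in DMSO and absorbance read at 570 nm.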

A549 = assay: Cytotoxicity against human A549 cells assessed as reduction in cell viability measured after 48 hrs by MTT assay; assay type: functional, cell-based; conditions: A549, 48 h; method in brief: as §1
SK-MEL-28 [4] = assay: Induction of cell cycle arrest in human SK-MEL-28 cells assessed as accumulation of cells at G0/G1 phase at 4.13 uM incubated for 48 hrs by flow cytometry (reference value: 79.59%); assay type: functional
HCT-116 = assay: Cytotoxicity against human HCT-116 cells assessed as reduction in cell viability measured after 48 hrs by MTT assay; assay type: functional, cell-based; conditions: HCT-116, 48 h; method in brief: as §1
SK-MEL-28 [5] = assay: Cytotoxicity against human SK-MEL-28 cells assessed as reduction in cell viability measured after 48 hrs by MTT assay; assay type: functional, cell-based; conditions: SK-MEL-28, 48 h; method in brief: as §1
B16-F10 = assay: Cytotoxicity against mouse B16-F10 cells assessed as reduction in cell viability measured after 48 hrs by MTT assay; assay type: functional, cell-based; conditions: B16-F10, 48 h; method in brief: as §1
SK-MEL-28 [6] = assay: Induction of cell cycle arrest in human SK-MEL-28 cells assessed as accumulation of cells at S phase at 4.13 uM incubated for 48 hrs by flow cytometry (reference value: 6.34%); assay type: functional
SK-MEL-28 [7] = assay: Induction of cell cycle arrest in human SK-MEL-28 cells assessed as accumulation of cells at G2/M phase at 4.13 uM incubated for 48 hrs by flow cytometry (reference value: 13.14%); assay type: functional
SK-MEL-28 [8] = assay: Induction of cell cycle arrest in human SK-MEL-28 cells assessed as accumulation of cells at G2/M phase at 3.46 uM incubated for 48 hrs by flow cytometry (reference value: 13.14%); assay type: functional
SK-MEL-28 [9] = assay: Induction of cell cycle arrest in human SK-MEL-28 cells assessed as accumulation of cells at G2/M phase at 6.92 uM incubated for 48 hrs by flow cytometry (reference value: 13.14%); assay type: functional
SK-MEL-28 [10] = assay: Induction of apoptosis in human SK-MEL-28 cells assessed as horseshoe-shaped nucleus at 1.73 to 6.92 uM incubated for 48 hrs by DAPI staining based fluorescence microscopy; assay type: functional, cell-based; conditions: dose 1.73-6.92 µM
Method in brief: (§2)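 SK-MEL-28 exposed 48 h, then PBS-washed, fixed in 4% paraformaldehyde, permeabilized with 0.1% Triton X for 15 min and stained with 10 µg/mL DAPI. Nuclei viewed by fluorescence (ex 359/em 461 nm), 20X, with untreated controls.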

SK-MEL-28 [11] = assay: Induction of cell cycle arrest in human SK-MEL-28 cells assessed as accumulation of cells at G0/G1 phase at 1.73 uM incubated for 48 hrs by flow cytometry (reference value: 79.59%); assay type: functional
SK-MEL-28 [12] = assay: Induction of apoptosis in human SK-MEL-28 cells assessed as blebbing nucleus at 1.73 to 6.92 uM incubated for 48 hrs by DAPI staining based fluorescence microscopy; assay type: functional, cell-based; conditions: dose 1.73-6.92 µM; method in brief: as §2
SK-MEL-28 [13] = assay: Induction of apoptosis in human SK-MEL-28 cells assessed as reduction in live cells at 1.73 to 6.92 uM after 48 hrs by phase contrast microscopic analysis; assay type: functional, cell-based; conditions: dose 1.73-6.92 µM
Method in brief: (§3)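 SK-MEL-28 cells plated at 1×10^6 cells/mL, allowed to adhere overnight, then exposed to several concentrations for 48 h. Bright-field imaging at 20X to score cell shrinkage, deformation and viable cell number.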

SK-MEL-28 [14] = assay: Induction of cell cycle arrest in human SK-MEL-28 cells assessed as accumulation of cells at G0/G1 phase at 3.46 uM incubated for 48 hrs by flow cytometry (reference value: 79.59%); assay type: functional
[15] = Selectivity index, ratio of IC50 for cytotoxicity against human BEAS-2B cells to IC50 for cytotoxicity against human A549 cells; assay type: functional
SK-MEL-28 [16] = assay: Induction of cell cycle arrest in human SK-MEL-28 cells assessed as accumulation of cells at S phase at 1.73 uM incubated for 48 hrs by flow cytometry (reference value: 6.34%); assay type: functional
SK-MEL-28 [17] = assay: Induction of apoptosis in human SK-MEL-28 cells assessed as increase in red fluorescence at 1.73 to 6.92 uM incubated for 48 hrs by AO/EB staining based fluorescence microscopy; assay type: functional, cell-based; conditions: dose 1.73-6.92 µM
Method in brief: (§4)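 SK-MEL-28 plated at 1×10^6 cells/mL and treated at several concentrations for 48 h. Acridine orange and ethidium bromide added at 10 µg/ml, and cells imaged at once by fluorescence microscopy (ex 488/em 550 nm), 20X.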

SK-MEL-28 [18] = assay: Induction of apoptosis in human SK-MEL-28 cells assessed as cell membrane disruption at 1.73 to 6.92 uM incubated for 48 hrs by AO/EB staining based fluorescence microscopy; assay type: functional; conditions: dose 1.73-6.92 µM; method in brief: as §4
Tubulin = assay: Inhibition of tubulin polymerization (unknown origin) at 1.73 to 6.92 uM measured after 1 hr; assay type: protein-complex assay, Homo sapiens
Method in brief: (§5)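 Fluorescence-based tubulin polymerization kit: tubulin, GTP and tubulin glycerol buffer mixed and added to compound (from 10x stocks), enhancer and inhibitor reference standards, and blanks in a plate prewarmed to 37 °C. Read kinetically for 1 h at ex 360/em 450 nm.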

SK-MEL-28 [19] = assay: Induction of apoptosis in human SK-MEL-28 cells assessed as morphological changes measured after 48 hrs by AO/EB staining based microscopic analysis; assay type: functional, cell-based; conditions: dose 1.73-6.92 µM; method in brief: as §4
[20] = Selectivity index, ratio of IC50 for cytotoxicity against human BEAS-2B cells to IC50 for cytotoxicity against human HCT-116 cells; assay type: functional
SK-MEL-28 [21] = assay: Induction of cell cycle arrest in human SK-MEL-28 cells assessed as accumulation of cells at S phase at 3.46 uM incubated for 48 hrs by flow cytometry (reference value: 6.34%); assay type: functional
SK-MEL-28 [22] = assay: Potency index, ratio of sunitinib IC50 to test compound IC50 for cytotoxicity against human SK-MEL-28 cells assessed as reduction in cell viability measured after 48 hrs by MTT assay; assay type: functional
SK-MEL-28 [23] = assay: Induction of cell cycle arrest in human SK-MEL-28 cells assessed as accumulation of cells at G0/G1 phase at 6.92 uM incubated for 48 hrs by flow cytometry (reference value: 79.59%); assay type: functional
SK-MEL-28 [24] = assay: Induction of apoptosis in human SK-MEL-28 cells assessed as nuclear condensation at 1.73 to 6.92 uM incubated for 48 hrs by DAPI staining based fluorescence microscopy; assay type: functional, cell-based; conditions: dose 1.73-6.92 µM; method in brief: as §2
SK-MEL-28 [25] = assay: Induction of cell cycle arrest in human SK-MEL-28 cells assessed as accumulation of cells at S phase at 6.92 uM incubated for 48 hrs by flow cytometry (reference value: 6.34%); assay type: functional
SK-MEL-28 [26] = assay: Induction of apoptosis in human SK-MEL-28 cells assessed as cellular shrinkage at 1.73 to 6.92 uM after 48 hrs by phase contrast microscopic analysis; assay type: functional, cell-based; conditions: dose 1.73-6.92 µM; method in brief: as §3
SK-MEL-28 [27] = assay: Induction of apoptosis in human SK-MEL-28 cells assessed as change in cell shape at 1.73 to 6.92 uM after 48 hrs by phase contrast microscopic analysis; assay type: functional, cell-based; conditions: dose 1.73-6.92 µM; method in brief: as §3
SK-MEL-28 [28] = assay: Induction of apoptosis in human SK-MEL-28 cells assessed as apoptotic body formation at 1.73 to 6.92 uM incubated for 48 hrs by AO/EB staining based fluorescence microscopy; assay type: functional, cell-based; conditions: dose 1.73-6.92 µM; method in brief: as §4
SK-MEL-28 [29] = assay: Induction of cell cycle arrest in human SK-MEL-28 cells assessed as accumulation of cells at G2/M phase at 1.73 uM incubated for 48 hrs by flow cytometry (reference value: 13.14%); assay type: functional
SK-MEL-28 [30] = assay: Induction of apoptosis in human SK-MEL-28 cells assessed as early apoptotic cells measured after 48 hrs by annexin-V-FITC/PI double staining based flow cytometric analysis; assay type: functional, cell-based; conditions: dose 1.73-6.92 µM
Method in brief: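 1×10^6 SK-MEL-28 cells treated at various concentrations for 48 h. Cells trypsinized with supernatant retained and washed twice in ice-cold PBS. Stained with annexin V-FITC and PI in binding buffer for 15 min at room temperature in the dark, kept on ice, and analysed by flow cytometry.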

Tubulin (Homo sapiens) = Tubulin (Homo sapiens) (UniProt P68371+Q9H4B7+P0DPH7+P68366+Q13509+Q71U36+P04350+Q3ZCM7+P07437+P68363+Q9BQE3+Q6PEY2+Q13885+Q9BVA1+Q9BUF5); assay: Inhibition of tubulin polymerization (unknown origin) at 1.73 to 6.92 uM measured after 1 hr relative to control; assay type: protein-complex assay; conditions: dose 1.73-6.92 µM; method in brief: as §5
SK-MEL-28 [31] = assay: Induction of apoptosis in human SK-MEL-28 cells assessed as nucleus fragmentation at 1.73 to 6.92 uM incubated for 48 hrs by DAPI staining based fluorescence microscopy; assay type: functional, cell-based; conditions: dose 1.73-6.92 µM; method in brief: as §2
SK-MEL-28 [32] = assay: Induction of apoptosis in human SK-MEL-28 cells assessed as budding nucleus at 1.73 to 6.92 uM incubated for 48 hrs by DAPI staining based fluorescence microscopy; assay type: functional, cell-based; conditions: dose 1.73-6.92 µM; method in brief: as §2
[33] = Selectivity index, ratio of IC50 for cytotoxicity against human BEAS-2B cells to IC50 for cytotoxicity against human SK-MEL-28 cells; assay type: functional
[34] = Selectivity index, ratio of IC50 for cytotoxicity against human BEAS-2B cells to IC50 for cytotoxicity against mouse B16-F10 cells; assay type: functional
SK-MEL-28 [35] = assay: Induction of apoptosis in human SK-MEL-28 cells assessed as increase in ROS level incubated for 48 hrs by DCFDA staining based fluorescence microscopic assay; assay type: functional, cell-based; conditions: dose 1.73-6.92 µM
Method in brief: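 SK-MEL-28 seeded at 1×10^6 cells/well and treated at several concentrations for 48 h at 37 °C. DCFDA (10 µM) loaded for 30 min at 37 °C, excess washed off with PBS, and green DCF fluorescence imaged (ex 498/em 530 nm), 20X.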

COc1ccc(CC/N=C2/NC(=O)/C(=C\c3c[nH]c4ccc(Br)cc34)S2)cc1
IC50 (HCT-15 [1]): 0.92 µM
IC50 (HCT-15 [2]): 0.92 µM

CCN(CC)CCNC(=O)c1c(C)[nH]c(/C=C2\C(=O)Nc3ccc(F)cc32)c1C [SUNITINIB]
IC50 at 48 h [3]: 6.09 µM
IC50 (A549): 5.73 µM
Activity (SK-MEL-28 [4]): 76.33%
IC50 (HCT-116): 10.7 µM
IC50 (SK-MEL-28 [5]): 4.13 µM
IC50 (B16-F10): 15.3 µM
Activity (SK-MEL-28 [6]): 5.09%
Activity (SK-MEL-28 [7]): 17.92%

O=C1CS/C(=N\c2cc(-c3c[nH]c4ccccc34)nn2-c2cccc(Cl)c2)N1
Activity (SK-MEL-28 [8]): 16.11%
Activity (SK-MEL-28 [9]): 16.39%
Activity (SK-MEL-28 [10]): Active
IC50 at 48 h [3]: 15.9 µM
Activity (SK-MEL-28 [11]): 77.35%
Activity (SK-MEL-28 [12]): Active
Activity (SK-MEL-28 [13]): Active
IC50 (A549): 11.5 µM
Activity (SK-MEL-28 [14]): 77.33%
Ratio IC50 [15]: 1.38
Activity (SK-MEL-28 [16]): 6.73%
Activity (SK-MEL-28 [17]): Active
Activity (SK-MEL-28 [18]): Active
IC50 (Tubulin): < 1.73 µM
Activity (SK-MEL-28 [19]): Dose-Dependent Effect
Ratio IC50 [20]: 1.76
Activity (SK-MEL-28 [21]): 6.73%
Ratio IC50 (SK-MEL-28 [22]): 1.5
IC50 (HCT-116): 9.02 µM
Activity (SK-MEL-28 [23]): 77.01%
IC50 (SK-MEL-28 [5]): 3.46 µM
Activity (SK-MEL-28 [24]): Active
IC50 (B16-F10): 10.8 µM
Activity (SK-MEL-28 [25]): 5.7%
Activity (SK-MEL-28 [26]): Active
Activity (SK-MEL-28 [27]): Active
Activity (SK-MEL-28 [28]): Active
Activity (SK-MEL-28 [29]): 14.31%
Activity (SK-MEL-28 [30]): Dose-Dependent Effect
inhibition (Tubulin (Homo sapiens)): 60%
Activity (SK-MEL-28 [31]): Active
Activity (SK-MEL-28 [32]): Active
Ratio IC50 [33]: 4.59
Ratio IC50 [34]: 1.47
Activity (SK-MEL-28 [35]): Dose-Dependent Effect

Reference: ChEMBL document CHEMBL5252634, “Design, synthesis and in vitro cytotoxicity evaluation of indolo-pyrazoles grafted with thiazolidinone as tubulin polymerization inhibitors” (RSC Med Chem, 2023)
